Experimental data as given in ChEMBL document CHEMBL5321217, “Identification of pyrrolo[3',4':3,4]cyclohepta[1,2-d][1,2]oxazoles as promising new candidates for the treatment of lymphomas” (Eur J Med Chem, 2023).
Activity calls are given as the source filed them. The rule behind the calls is not given here.

Experiments:
[1] = system: VL51; test: Induction of cell cycle arrest in human VL51 cells assessed as accumulation of cells at G2/M phase at 5 uM incubated for 24 hrs by PI staining based flow cytometry analysis; type: functional
Summary of the method: (§1)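 Seeding in 6-well plates, 2 mL medium: A549 5×10^4, CCRF-CEM 2.5×10^5, VL51 2.0×10^5. 24 h treatment, A549 detached with trypsin-EDTA. Cells fixed in 70% ice-cold ethanol, PI-labelled, analysed by flow cytometry. Mean of two independent experiments.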

[2] = molecular target: Tubulin; test: Inhibition of tubulin assembly (unknown origin); type: protein-complex assay, Homo sapiens
[3] = system: CCRF-CEM; test: Induction of cell cycle arrest in human CCRF-CEM cells assessed as accumulation of cells at G2/M phase at 10 uM incubated for 24 hrs by PI staining based flow cytometry analysis; type: functional; summary of the method: as §1
[4] = system: VL51; test: Induction of cell cycle arrest in human VL51 cells assessed as increase in mitotic cells at 0.5 to 1 uM incubated for 24 hrs by PI staining based flow cytometry analysis; type: functional; details: dose 0.5-1 µM
[5] = molecular target: T1, Tubulin (Homo sapiens) (UniProt P68371+Q9H4B7+P0DPH7+P68366+Q13509+Q71U36+P04350+Q3ZCM7+P07437+P68363+Q9BQE3+Q6PEY2+Q13885+Q9BVA1+Q9BUF5); test: Inhibition of [3H]colchicine binding to tubulin (unknown origin) at 5 uM relative to control; type: protein-complex assay
Summary of the method: (§2)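 Colchicine-site competition: 0.5 μM tubulin with 5.0 μM [3H]colchicine and inhibitor at 5.0 μM, or 25 μM where stated.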

[6] = system: A549; test: Induction of cell cycle arrest in human A549 cells assessed as accumulation of cells at G2/M phase at 5 uM incubated for 24 hrs by PI staining based flow cytometry analysis; type: functional; summary of the method: as §1
[7] = Cytotoxicity against PHA-induced human PBL cells assessed as inhibition of cell growth measured after 72 hrs by MTT assay; type: toxicity, cell-based; details: PHA-induced human peripheral blood lymphocytes (PBL)
[8] = molecular target: T1, Tubulin (Homo sapiens); test: Inhibition of [3H]colchicine binding to tubulin (unknown origin) at 25 uM relative to control; type: protein-complex assay; summary of the method: as §2
[9] = system: VL51; test: Induction of mitochondrial membrane potential depolarization in human VL51 cells at 0.5 to 1 uM measured after 24 hrs by JC-1 fluorescent dye based flow cytometry analysis; type: functional, cell-based; details: dose 0.5-1 µM
Summary of the method: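 VL51 cells treated 24 h at 0.5 and 1.0 μM, labelled with JC-1, analysed by flow cytometry in FL1 and FL2 channels.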

[10] = Cytotoxicity against resting human PBL cells assessed as inhibition of cell growth measured after 72 hrs by MTT assay; type: toxicity, cell-based; details: resting human peripheral blood lymphocytes (PBL)

For `COc1ccc(Cn2cc3c(c2-c2ccccc2)CCCc2cnoc2-3)cc1`, the Activity [1] was “Active”, the IC50 [2] was 1.1 µM and the Activity [3] was “Active”. The Activity [4] was “inactive”, the inhibition [5] was 1.8% and the Activity [6] was “Active”. The IC50 at 72 h [7] was greater than 10 µM, the inhibition [8] was 19% and the Activity [9] was “inactive”. The IC50 at 72 h [10] was greater than 10 µM.
In the case of `COc1ccc(Cn2cc3c(c2-c2ccc(OC)cc2)CCCc2cnoc2-3)cc1`, the IC50 [2] is reported as 4.6 µM and the inhibition [5] is reported as 7.7%.
